A word on the IC50: it is the concentration that inhibits the measured activity by half.

One assay has as its system HRPT cells. Put plainly: Palmitate-induced lipoapoptosis by TUNEL in HRPT cells. The class given is cell-based, human. To be noted: for Effect on palmitate-induced lipoapoptosis: drug 5 μM, 2 hr, then palmitate 100 μM, 16 hr. In outline: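 Immortalized human kidney proximal tubule cells were grown to near confluence on glass coverslips. They were preincubated with test compound (5 μM, 2 hr, 37°C), then albumin-complexed palmitate was added (100 μM, 16 hr, 37°C). Fixed cells were scored by TUNEL under fluorescence microscopy at 400X by blinded operators, ten random fields, one experiment. Mean ± SD; ANOVA.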

Another assay addresses human FATP2 (Homo sapiens, UniProt O14975). Put plainly: BODIPY-C16 FA uptake in HRPT cells stably expressing human FATP2. The class given is cell-based.

A value given as a limit tells only on which side of the number the result lay.

In the case of `Cc1ccc2c(c1)C1(NN=C(c3ccccc3)S1)C(=O)N2` (centres unmarked) [Compound 1], in the assay on HRPT cells, the “Effect on palmitate-induced lipoapoptosis” value (from here on “Effect”) is “protective”. Also, in the assay with HRPT cells (read-out: IC50 for palmitate-induced apoptosis, compound 2 hr 37° C, then palmitate 100 μM, 16 hr), the IC50 is 600 nM. As to `O=C1Nc2ccc(Br)cc2C12NN=C(c1ccccc1)S2` (centres unmarked) [Lipofermata], the “Effect” value with HRPT cells is on record as “protective”. Take `CCCCCc1cccc(CC(=O)O)c1` [PBI-4050]: the IC50 against human FATP2 was over 500000 nM. As to Grassofermata, the “Effect” value in the assay with HRPT cells is “increased apoptosis”.

The record behind these values is publication PMC10527240 (International journal of biological macromolecules, 2023).
